Results taken from ChEMBL document CHEMBL2203086, “Structure-Based Discovery of a Novel Pentamidine-Related Inhibitor of the Calcium-Binding Protein S100B” (ACS Med Chem Lett, 2012).

Tests used:
[1] = Destabilization of rat/bovine S100B assessed as change in melting temperature by differential scanning calorimetry
How it was run: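 DSC on S100B dialyzed into 5 mM HEPES pH 7.2, 15 mM NaCl, 10 mM CaCl2, 0.5 mM TCEP, at 40-50 µM per monomer. Compound prepared in dialysis buffer, 200 µM final. Buffer reference scans subtracted and data normalized to protein concentration. Apparent Tm taken from peak maxima, compared against ligand-free S100B.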

[2] = Binding affinity to rat/bovine recombinant S100B expressed in Escherichia coli [HMS174(DE3)strain] by NMR spectroscopy
[3] = tested on: Malme-3M; experiment: Growth inhibition of human MALME-3M cells transfected with S100B siRNA after 4 days by SYBR green assay; format: functional, cell-based
How it was run: (§1)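 MALME-3M melanoma cells, stable hairpin-vector lines with scrambled control siRNA (high S100B) or S100B knockdown siRNA (clone #7), grown in IMDM with 20% FBS, neomycin omitted during assay. Seeded in 384-well plates and grown 24 h at 37 °C, 5% CO2. Compound added, DMSO in controls, then 4 days incubation. Lysed with 1.2% Igepal plus SYBR Green I (1:10,000) for 24 h. Fluorescence read at 485/520 nm as a DNA/cell-number measure, and IC50 derived.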

[4] = tested on: Malme-3M; experiment: Growth inhibition of human MALME-3M cells overexpressing calcium-binding protein S100B after 4 days by SYBR green assay; format: functional, cell-based; how it was run: as §1
[5] = Binding affinity to rat/bovine recombinant S100B at tight site expressed in Escherichia coli [HMS174(DE3)strain] by NMR spectroscopy
[6] = Binding affinity to rat/bovine recombinant S100B at weaker site expressed in Escherichia coli [HMS174(DE3)strain] by NMR spectroscopy
[7] = Homo sapiens, Malme-3M, 96 h, read-out: IC50

SMILES	ΔTm [1] [°C]	Kd ([2]; read-out: Kd) [µM]	IC50 [3, 7] [µM]	IC50 [4, 7] [µM]	Kd [2]	IC50 ([3]; malme-3m)	IC50 ([4]; malme-3m)	Kd [5] [µM]	Kd [6] [µM]
N=C(N)c1ccc(OCCCCCCCOc2ccc(C(=N)N)cc2)cc1 [HEPTAMIDINE]	18.3	6.9	6.8	4.2	–	–	–	–	–
N=C(N)c1ccc(OCCCCCCOc2ccc(C(=N)N)cc2)cc1 [HEXAMIDINE]	–	–	–	–	Not Active	Not Active	Not Active	–	–
N=C(N)c1ccc(OCCCCCOc2ccc(C(=N)N)cc2)cc1 [PENTAMIDINE]	1	–	12.2	10.2	–	–	–	0.13	40
